In the library only some 6.4% were active in any assay of this set; here they are far more common.
Lung fibro prol: blocks proliferation of human lung fibroblasts; LL 47 human lung fibroblast viability, ATP luminescence; active compounds read low; 1.1% of 85,000 active; viability, % at 10 µM;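 active = viability at or below 50% in the single dose screen; inactive = viability above 50%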;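 note: compound exposure lasted 72 h before the ATP readout; 100% = median luminescence of untreated cell-only wells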
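Material: human lung fibroblast line LL 47, low passage; Evaluation: viability percentage against median untreated-cell control; Buffer or medium: 15% FBS in IMEM; Incubation: 72 h compound exposure at 37 °C after overnight plating; Dosing: 0.1% DMSO in all compound wells; Measured by: CellTiter-Glo luminescence.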
E coli WT exp: growth inhibitors of E. coli BW25113 wild type; OD600 absorbance; growth inhibition, % at 100 µM; 0.15% of 98,000 active;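 active = growth inhibition above about 50% at one test dose, limit read from the data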;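 note: growth measured after 20 h incubation at 37 °C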
Jurkat viability: cytotoxicity toward Jurkat cells; Jurkat E6.1 viability, ATP luminescence, 48 h; inhibition, % at 4 µM; 1.2% of 56,000 active; AID 463;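 active = inhibition above the mean inhibition of all tested compounds plus 3 SD, cut at about 28% in these data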
Ecoli tolC: blocks growth of E. coli BW25113 tolC mutant | growth inhibition, % at 10 µM (by protocol) | OD615 | 2.2% of 65,000 active;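 active = growth inhibition at or above a cutoff equal to the mean over every tested compound plus 3 SD, cut at about 60% in these data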;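 note: growth measured after 20 h incubation at 37 °C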
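Assay system: tolC-deleted E. coli BW25113. Medium: kanamycin-containing LB broth (50 µg/mL). Dosing: 10 µM final, single dose. Timing: bacterial growth with compound for 20 h at 37 °C. Detection: A615 absorbance measurement. Read-out basis: growth inhibition in percent.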
H69AR inhibit: growth inhibitors of human H69AR lung tumor cells; H69AR lung tumor viability, ATP luminescence, 72 h; active compounds read low; viability, % at 10 µM; 6% of 85,000 active; AID 598;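 active = viability at or below 40%; inactive = viability above 40%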;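 note: multidrug resistant small cell line overexpressing MRP-1 efflux transporter; 100% = mean luminescence of untreated control wells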
HUVEC prolif 384: inhibitors of human endothelial cell proliferation; AID 648; HUVEC proliferation, CellTiter-Glo luminescence, 72 h; active compounds read low; viability, % at 10 µM (by protocol); 1.1% of 86,000 active;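 active = viability at or below 30%; inactive = viability above 30%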;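 note: 100% = median luminescence of DMSO-only cell control wells on each plate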
Active calls of the source: *; / = no result given.

SMILES | Lung fibro prol | E coli WT exp | Jurkat viability | Ecoli tolC | H69AR inhibit | HUVEC prolif 384
CCOc1ccccc1C(=O)N1CCC(n2nnc3cc(C)ccc32)CC1 | 101 | 10 | 6 | -3 | 89 | 101
COc1ccc(-c2nnn(CC(=O)Nc3sc4c(c3C#N)CCCC4)n2)cc1 | 108 | -2 | -6 | -5 | 6.8* | 108
O=c1c2cc3ccccc3n2cnn1Cc1ccccc1F | 77 | 5 | 50* | 75* | 17* | 79
COc1c(N2CCN(C(=S)NCc3ccccc3)C(C)C2)c(F)cc2c(=O)c(C(=O)O)cn(C3CC3)c12 (configuration not stated) | 98 | 88* | / | / | 2.5* | 108
Nc1nc(-c2ccccc2)cc(N2CCCCC2)n1 | 56 | 7 | 78* | 23 | 23* | 57
Cc1cc(N2CCCCC2)n2ncc(-c3ccccc3)c2n1 | 87 | -5 | 1 | 75* | 38* | 81
Cc1nn(C(C)C(=O)O)c2ccccc12 (configuration not stated) | 105 | -6 | 1 | -21 | 97 | 101
O=C1c2ccccc2C(Nc2cccc(C(F)(F)F)c2)N1Cc1ccco1 (configuration not stated) | 89 | -5 | 6 | 93* | 55 | 99
N#Cc1cc2c(nc1SCC(=O)Nc1sc3c(c1C#N)CCC3)CCCCCC2 | 75 | -15 | / | / | 11* | 77
CCc1c(C(=O)Nc2ccc(OC)cc2)[nH]c(C)c1C(C)=O | 92 | 2 | 7 | 25 | 26* | 85
COCCn1c(=S)[nH]c2cc(C(=O)N3CCN(c4ccc(F)cc4)CC3)ccc2c1=O | 92 | -1 | / | 8 | 35* | 91
O=c1cc(-c2ccccc2)[nH]c2nc3ccccc3n12 | 66 | -5 | 47* | 4 | 14* | 53
CC1CC(C)CN(C(=O)c2ccccc2Nc2ccc(SC(F)F)cc2)C1 (configuration not stated) | 96 | 1 | / | / | 95 | 76
CCCOc1ccccc1C1CC(=O)Nc2cc3c(cc21)OCCO3 (configuration not stated) | / | -7 | 98* | 85* | / | /
CCCCCOC(=O)Cn1c(N2CCCCCC2)nc2c1c(=O)[nH]c(=O)n2C | 98 | -2 | -1 | -6 | 56 | 93
Cc1[nH]nc(N=CC2=C(O)CC(c3ccco3)CC2=O)c1-c1ccc(Cl)cc1 (configuration not stated) | 97 | -7 | / | / | 22* | 87
Clc1ccc(CSc2nnc(-c3sccc3-n3cccc3)o2)cc1 | / | -25 | / | / | / | /
CN(C(=O)c1ccco1)c1nc2c(s1)CCCC2 | 99 | -2 | / | / | 83 | 85
CC1(C)Cc2c(c(N3CCOCC3)nc3snc(N)c23)CO1 | 3.5* | -3 | / | 11 | 95 | 58
Cc1ccc(-n2c(C)cc(C3N=C(N)Nc4nc5ccccc5n43)c2C)c(C)c1 (configuration not stated) | 72 | -21 | -3 | 100* | 33* | 16*
FC(F)(F)c1cc(-c2ccco2)nc(NCCc2ccccc2)n1 | 89 | -4 | / | / | 24* | 88
CC(C)SC1=NC(C)(C)C=C(/C=C/c2ccc(Cl)cc2Cl)N1 | 82 | 2 | / | / | 34* | 26*
Cc1cc(C(=O)CSc2nnc(-c3ccccc3)n2Cc2ccc3c(c2)OCO3)c(C)n1C | 67 | -8 | -12 | -9 | 52 | 68
O=C(Nc1ccc2snnc2c1)N1CCN(c2ccccc2)CC1 | 99 | / | / | 23 | 80 | 113
CCOc1ccccc1NC(=O)Cn1cnc2c(cnn2-c2ccc(C)c(C)c2)c1=O | / | -14 | 8 | -32 | 95 | 102
SMILES | Lung fibro prol | E coli WT exp | Jurkat viability | Ecoli tolC | H69AR inhibit | HUVEC prolif 384
O=C(OCC(=O)N1CCN(C(=O)c2ccco2)CC1)C1=COCCO1 | 100 | 1 | / | 0 | 111 | 91
COc1ccccc1C/C(N)=N/OC(=O)c1cccc([N+](=O)[O-])c1 | / | 2 | / | / | / | /
C=CCn1c(SCC(=O)c2cc(C)n(C(C)COC)c2C)nc2sc(C)c(C)c2c1=O (configuration not stated) | 93 | -9 | 3 | 15 | 61 | 67
O=C(c1ccco1)n1nc(-c2ccc(Cl)cc2)nc1NCc1ccco1 | 82 | -9 | 3 | -11 | 36* | 41
C=CCn1c(SCC(=O)Nc2nc(C)cs2)nnc1C(NC(=O)c1ccccc1)C(C)C (configuration not stated) | 100 | / | / | / | 14* | 93
Cc1ccc2c(c1)c1c(n2CC(O)Cn2c(C)nc3ccccc32)CCCC1 (configuration not stated) | 90 | -8 | / | / | 1.5* | 11*
COC(=O)c1cccc(NC(=O)c2cccnc2)c1 | 109 | 0 | / | / | 88 | 99
Cc1cc2nnc(SCC(=O)NCc3ccco3)n2c2ccccc12 | / | / | 84* | -7 | / | /
Cc1sc2ncnc(N3CCCCC3)c2c1C | 93 | 8 | / | / | 101 | 91

Screening data (PubChem)
